# Test system: U2OS
# Assay: Multiplex assay against U2OS
# Assay type: toxicity, cell-based
# Settings: human
# Summary of the method: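 On a CQ1 microscope at 37°C and 5% CO2, live cells were imaged after compound addition. They had been stained at seeding with Hoechst33342, BioTracker Green Microtubule Cytoskeleton Dye, MitoTracker Red and Annexin V Alexa Fluor 680. CellPathfinder machine-learning gating assigned cells to Hoechst high-intensity objects or normal cells, normal cells to healthy, pyknosed or fragmented nuclei, and pyknosed cells to mitotic or apoptotic. Tubulin, mitochondrial-mass and membrane-permeability phenotypes are per cents of healthy-nucleus cells.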
# [1] = 12 h, 1 µM, compound concentration 1 uM, replicate 1
# [2] = 12 h, 1 µM, compound concentration 1 uM, replicate 2
# [3] = 12 h, 10 µM, compound concentration 10 uM, replicate 1
# [4] = 12 h, 10 µM, compound concentration 10 uM, replicate 2
# [5] = 24 h, 1 µM, compound concentration 1 uM, replicate 1
# [6] = 24 h, 1 µM, compound concentration 1 uM, replicate 2
# [7] = 24 h, 10 µM, compound concentration 10 uM, replicate 1
# [8] = 24 h, 10 µM, compound concentration 10 uM, replicate 2
# [9] = 48 h, 1 µM, compound concentration 1 uM, replicate 1
# [10] = 48 h, 1 µM, compound concentration 1 uM, replicate 2
# [11] = 48 h, 10 µM, compound concentration 10 uM, replicate 1
# [12] = 48 h, 10 µM, compound concentration 10 uM, replicate 2
smiles,measurement,setting,value
CNc1cc(Oc2cc(C(=O)Nc3cc(N4CCN(C)CC4)cc(C(F)(F)F)c3)ccc2C)ncn1,Population Apoptotic (%),[1],32%
same,Population Healthy Nuclei (%),[1],59%
same,Population Hoechst High Intensity Objects (%),[1],11%
same,Population Membrane Permeable-Phenotype (%),[1],4%
same,Population Mitochondria Different-Phenotype (%),[1],68%
same,Population Mitotic Cells (%),[1],67%
same,Population Normal (%),[1],88%
same,Population Pyknosed Nuclei (%),[1],30%
same,Population Tubulin-Different-Phenotype (%),[1],60%
same,Total Cell Count,[1],176
same,Population Apoptotic (%),[2],54%
same,Population Fragmented Nuclei (%),[2],10%
same,Population Healthy Nuclei (%),[2],73%
same,Population Hoechst High Intensity Objects (%),[2],2%
same,Population Membrane Permeable-Phenotype (%),[2],10%
same,Population Mitochondria Different-Phenotype (%),[2],60%
same,Population Mitotic Cells (%),[2],45%
same,Population Normal (%),[2],97%
same,Population Pyknosed Nuclei (%),[2],16%
same,Population Tubulin-Different-Phenotype (%),[2],52%
same,Total Cell Count,[2],56
same,Population Apoptotic (%),[3],90%
same,Population Fragmented Nuclei (%),[3],40%
same,Population Healthy Nuclei (%),[3],10%
same,Population Hoechst High Intensity Objects (%),[3],6%
same,Population Membrane Permeable-Phenotype (%),[3],100%
same,Population Mitochondria Different-Phenotype (%),[3],100%
same,Population Mitotic Cells (%),[3],9%
same,Population Normal (%),[3],93%
same,Population Pyknosed Nuclei (%),[3],48%
same,Population Tubulin-Different-Phenotype (%),[3],100%
same,Total Cell Count,[3],116
same,Population Apoptotic (%),[4],73%
same,Population Fragmented Nuclei (%),[4],24%
same,Population Healthy Nuclei (%),[4],13%
same,Population Hoechst High Intensity Objects (%),[4],33%
same,Population Membrane Permeable-Phenotype (%),[4],58%
same,Population Mitochondria Different-Phenotype (%),[4],66%
same,Population Mitotic Cells (%),[4],26%
same,Population Normal (%),[4],66%
same,Population Pyknosed Nuclei (%),[4],61%
same,Population Tubulin-Different-Phenotype (%),[4],66%
same,Total Cell Count,[4],70
same,Population Apoptotic (%),[5],46%
same,Population Fragmented Nuclei (%),[5],11%
same,Population Healthy Nuclei (%),[5],64%
same,Population Hoechst High Intensity Objects (%),[5],9%
same,Population Membrane Permeable-Phenotype (%),[5],10%
same,Population Mitochondria Different-Phenotype (%),[5],64%
same,Population Mitotic Cells (%),[5],53%
same,Population Normal (%),[5],90%
same,Population Pyknosed Nuclei (%),[5],23%
same,Population Tubulin-Different-Phenotype (%),[5],55%
same,Total Cell Count,[5],174
same,Population Apoptotic (%),[6],50%
same,Population Fragmented Nuclei (%),[6],16%
same,Population Healthy Nuclei (%),[6],63%
same,Population Hoechst High Intensity Objects (%),[6],6%
same,Population Membrane Permeable-Phenotype (%),[6],13%
same,Population Mitochondria Different-Phenotype (%),[6],68%
same,Population Mitotic Cells (%),[6],50%
same,Population Normal (%),[6],93%
same,Population Pyknosed Nuclei (%),[6],19%
same,Population Tubulin-Different-Phenotype (%),[6],51%
same,Total Cell Count,[6],58
same,Population Apoptotic (%),[7],93%
same,Population Fragmented Nuclei (%),[7],47%
same,Population Healthy Nuclei (%),[7],3%
same,Population Hoechst High Intensity Objects (%),[7],10%
same,Population Membrane Permeable-Phenotype (%),[7],100%
same,Population Mitochondria Different-Phenotype (%),[7],100%
same,Population Mitotic Cells (%),[7],6%
same,Population Normal (%),[7],89%
same,Population Pyknosed Nuclei (%),[7],48%
same,Population Tubulin-Different-Phenotype (%),[7],100%
same,Total Cell Count,[7],120
same,Population Apoptotic (%),[8],76%
same,Population Fragmented Nuclei (%),[8],16%
same,Population Healthy Nuclei (%),[8],23%
same,Population Hoechst High Intensity Objects (%),[8],48%
same,Population Membrane Permeable-Phenotype (%),[8],80%
same,Population Mitochondria Different-Phenotype (%),[8],80%
same,Population Mitotic Cells (%),[8],23%
same,Population Normal (%),[8],51%
same,Population Pyknosed Nuclei (%),[8],60%
same,Population Tubulin-Different-Phenotype (%),[8],80%
same,Total Cell Count,[8],76
same,Population Apoptotic (%),[9],54%
same,Population Fragmented Nuclei (%),[9],21%
same,Population Healthy Nuclei (%),[9],60%
same,Population Hoechst High Intensity Objects (%),[9],6%
same,Population Membrane Permeable-Phenotype (%),[9],11%
same,Population Mitochondria Different-Phenotype (%),[9],50%
same,Population Mitotic Cells (%),[9],45%
same,Population Normal (%),[9],93%
same,Population Pyknosed Nuclei (%),[9],18%
same,Population Tubulin-Different-Phenotype (%),[9],49%
same,Total Cell Count,[9],163
same,Population Apoptotic (%),[10],50%
same,Population Fragmented Nuclei (%),[10],14%
same,Population Healthy Nuclei (%),[10],70%
same,Population Hoechst High Intensity Objects (%),[10],4%
same,Population Membrane Permeable-Phenotype (%),[10],24%
same,Population Mitochondria Different-Phenotype (%),[10],54%
same,Population Mitotic Cells (%),[10],50%
same,Population Normal (%),[10],95%
same,Population Pyknosed Nuclei (%),[10],14%
same,Population Tubulin-Different-Phenotype (%),[10],50%
same,Total Cell Count,[10],51
same,Population Apoptotic (%),[11],96%
same,Population Fragmented Nuclei (%),[11],52%
same,Population Healthy Nuclei (%),[11],2%
same,Population Hoechst High Intensity Objects (%),[11],20%
same,Population Membrane Permeable-Phenotype (%),[11],100%
same,Population Mitochondria Different-Phenotype (%),[11],100%
same,Population Mitotic Cells (%),[11],3%
same,Population Normal (%),[11],80%
same,Population Pyknosed Nuclei (%),[11],45%
same,Population Tubulin-Different-Phenotype (%),[11],100%
same,Total Cell Count,[11],142
same,Population Apoptotic (%),[12],47%
same,Population Fragmented Nuclei (%),[12],22%
same,Population Healthy Nuclei (%),[12],45%
same,Population Hoechst High Intensity Objects (%),[12],50%
same,Population Membrane Permeable-Phenotype (%),[12],89%
same,Population Mitochondria Different-Phenotype (%),[12],89%
same,Population Mitotic Cells (%),[12],52%
same,Population Normal (%),[12],50%
same,Population Pyknosed Nuclei (%),[12],31%
same,Population Tubulin-Different-Phenotype (%),[12],89%
same,Total Cell Count,[12],85

# — ChEMBL document CHEMBL4689842, “EUbOPEN Chemogenomics Library wave 1” (2021)
